Measured values: ChEMBL document CHEMBL4184106, “Discovering alkylamide derivatives of bexarotene as new therapeutic agents against triple-negative breast cancer” (Bioorg Med Chem Lett, 2018)
Activity calls are given as the source filed them. No cut-off for these calls is given here.

Columns and labels:
MDA-MB-231 [1] = assay: Effect on epithelial-mesenchymal transition in human MDA-MB-231 cells assessed as ratio of vimentin to beta-actin level at 5 uM by Western blot analysis (reference value: 1); format: functional
MCF7 [2] = assay: Inhibition of mammosphere formation in human MCF7 cells at 2 uM after 7 days by microscopic method; format: functional, cell-based
Outline: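 MCF-7 cells were grown under mammosphere-forming conditions with compound. Spheres 60 μm or larger were counted for quantitation.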

BT-549 [3] = assay: Inhibition of mammosphere formation in human BT549 cells assessed as ratio of KLF4 to beta actin level at 5 uM by Western blot analysis (Rvb= 1); format: functional
MDA-MB-231 [4] = assay: Inhibition of colony formation in human MDA-MB-231 cells at 2 uM supplemented with fresh medium containing compound every 3 days for 10 days by microscopic method based soft agar colony formation assay relative to control; format: functional
MCF7 [5] = assay: Down regulation of Nanog expression in human MCF7 cells at 5 uM by Western blot analysis; format: functional
Outline: (§1)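 MCF-7 cells were treated and lysates probed by Western blot for CSC-related markers, with β-actin as loading control. Band densitometry was normalized to DMSO-treated samples.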

MCF7 [6] = assay: Down regulation of KLF4 expression in human MCF7 cells at 5 uM by Western blot analysis; format: functional; outline: as §1
BT-549 [7] = assay: Inhibition of mammosphere formation in human BT549 cells assessed as ratio of C-Myc to beta actin level at 5 uM by Western blot analysis (Rvb= 1); format: functional
MDA-MB-231 [8] = assay: Induction of apoptosis in human MDA-MB-231 cells assessed as ratio of cleaved caspase-9 to beta-actin level at 5 uM by western blot analysis (reference value: 1); format: functional
MCF-10A [9] = assay: Cytotoxicity against human MCF10A cells assessed as reduction in cell viability by MTT assay; format: cell-based
BT-549 [10] = assay: Effect on epithelial-mesenchymal transition in human BT549 cells assessed as ratio of vimentin to beta-actin level at 5 uM by Western blot analysis (reference value: 1); format: functional
MCF-10A [11] = assay: Induction of apoptosis in human MCF10A cells assessed as ratio of cleaved caspase-9 to beta-actin level at 5 uM by western blot analysis (reference value: 1); format: cell-based
MCF-10A [12] = assay: Induction of apoptosis in human MCF10A cells assessed as ratio of cleaved caspase-8 to beta-actin level at 5 uM by western blot analysis (reference value: 1); format: cell-based
MCF7 [13] = assay: Induction of apoptosis in human MCF7 cells assessed as ratio of cleaved caspase-8 to beta-actin level at 5 uM by western blot analysis (reference value: 1); format: functional
MCF7 [14] = assay: Inhibition of mammosphere formation in human MCF7 cells assessed as ratio of KLF4 to beta actin level at 5 uM by Western blot analysis (Rvb= 1); format: functional
Outline: (§2)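 Post-treatment cell lysates were probed by Western blot for CSC markers, with β-actin as the loading control. Band densitometry was normalized to DMSO-treated samples.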

MCF7 [15] = assay: Inhibition of colony formation in human MCF7 cells at 5 uM supplemented with fresh medium containing compound every 3 to 4 days for 7 days by crystal violet staining based adherent cell colony-forming assay; format: functional
Outline: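 MCF-7 cells were plated for adherent colony formation and treated for 7 days. Colonies were counted at the end of treatment and normalized to untreated samples.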

MCF7 [16] = assay: Inhibition of mammosphere formation in human MCF7 cells assessed as ratio of Nanog to beta actin level at 5 uM by Western blot analysis (Rvb= 1); format: functional; outline: as §2
MDA-MB-231 [17] = assay: Effect on epithelial-mesenchymal transition in human MDA-MB-231 cells assessed as ratio of slug to beta-actin level at 5 uM by Western blot analysis (reference value: 1); format: functional
BT-549 [18] = assay: Induction of apoptosis in human BT549 cells assessed as ratio of cleaved caspase-3 to beta-actin level at 5 uM by western blot analysis (reference value: 1); format: functional
MCF7 [19] = assay: Down regulation of c-Myc expression in human MCF7 cells at 5 uM by Western blot analysis; format: functional; outline: as §1
MCF7 [20] = assay: Inhibition of mammosphere formation in human MCF7 cells assessed as ratio of Oct4A to beta actin level at 5 uM by Western blot analysis (Rvb= 1); format: functional; outline: as §2
MCF7 [21] = assay: Down regulation of Oct4A expression in human MCF7 cells at 5 uM by Western blot analysis; format: functional; outline: as §1
BT-549 [22] = assay: Induction of apoptosis in human BT549 cells assessed as ratio of cleaved caspase-8 to beta-actin level at 5 uM by western blot analysis (reference value: 1); format: functional
MDA-MB-231 [23] = assay: Cytotoxicity against human MDA-MB-231 cells assessed as reduction in cell viability by MTT assay; format: functional, cell-based
MDA-MB-231 [24] = assay: Inhibition of mammosphere formation in human MDA-MB-231 cells assessed as ratio of C-Myc to beta actin level at 5 uM by Western blot analysis (Rvb= 1); format: functional; outline: as §2
BT-549 [25] = assay: Induction of apoptosis in human BT549 cells assessed as ratio of cleaved caspase-9 to beta-actin level at 5 uM by western blot analysis (reference value: 1); format: functional
MDA-MB-231 [26] = assay: Inhibition of mammosphere formation in human MDA-MB-231 cells assessed as ratio of KLF4 to beta actin level at 5 uM by Western blot analysis (Rvb= 1); format: functional; outline: as §2
MCF7 [27] = assay: Inhibition of mammosphere formation in human MCF7 cells assessed as ratio of C-Myc to beta actin level at 5 uM by Western blot analysis (Rvb= 1); format: functional; outline: as §2
MDA-MB-231 [28] = assay: Effect on epithelial-mesenchymal transition in human MDA-MB-231 cells assessed as ratio of E-cadherin to beta-actin level at 5 uM by Western blot analysis (reference value: 1); format: functional
MDA-MB-231 [29] = assay: Cytotoxicity against human MDA-MB-231 cells assessed as reduction in cell viability at 5 uM by MTT assay; format: functional
MDA-MB-231 [30] = assay: Induction of apoptosis in human MDA-MB-231 cells assessed as ratio of cleaved caspase-3 to beta-actin level at 5 uM by western blot analysis (reference value: 1); format: functional
BT-549 [31] = assay: Cytotoxicity against human BT549 cells assessed as reduction in cell viability by MTT assay; format: functional, cell-based
MCF-10A [32] = assay: Induction of apoptosis in human MCF10A cells assessed as ratio of cleaved caspase-3 to beta-actin level at 5 uM by western blot analysis (reference value: 1); format: cell-based
MCF7 [33] = assay: Induction of apoptosis in human MCF7 cells assessed as ratio of cleaved caspase-9 to beta-actin level at 5 uM by western blot analysis (reference value: 1); format: functional
MCF7 [34] = assay: Cytotoxicity against human MCF7 cells assessed as reduction in cell viability at 5 uM by MTT assay; format: functional
BT-549 [35] = assay: Cytotoxicity against human BT549 cells assessed as reduction in cell viability at 5 uM by MTT assay; format: functional
MCF7 [36] = assay: Induction of apoptosis in human MCF7 cells assessed as ratio of cleaved caspase-3 to beta-actin level at 5 uM by western blot analysis (reference value: 1); format: functional
MCF7 [37] = assay: Inhibition of mammosphere formation in human MCF7 cells assessed as ratio of Sox2 to beta actin level at 5 uM by Western blot analysis (Rvb= 1); format: functional; outline: as §2
BT-549 [38] = assay: Effect on epithelial-mesenchymal transition in human BT549 cells assessed as ratio of E-cadherin to beta-actin level at 5 uM by Western blot analysis (reference value: 1); format: functional
MDA-MB-231 [39] = assay: Down regulation of KLF4 expression in human MDA-MB-231 cells at 5 uM by Western blot analysis; format: functional
MDA-MB-231 [40] = assay: Anti-migratory activity against human MDA-MB-231 cells assessed as reduction in wound closure at 2 uM up to 24 hrs by wound-healing assay; format: functional, cell-based
Outline: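 MDA-MB-231 monolayer was scratched to make a wound gap. Cells were treated alongside a DMSO vehicle control, and migration into the gap was imaged at 24 h.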

MDA-MB-231 [41] = assay: Induction of apoptosis in human MDA-MB-231 cells assessed as ratio of cleaved caspase-8 to beta-actin level at 5 uM by western blot analysis (reference value: 1); format: functional
BT-549 [42] = assay: Effect on epithelial-mesenchymal transition in human BT549 cells assessed as ratio of slug to beta-actin level at 5 uM by Western blot analysis (reference value: 1); format: functional

C=C(c1ccc(C(=O)NCCN(CC)CC)cc1)c1cc2c(cc1C)C(C)(C)CCC2(C)C
Ratio (MDA-MB-231 [1]): 0.4 | inhibition (MCF7 [2]): Active | Ratio (BT-549 [3]): 0.5 | inhibition (INH) (MDA-MB-231 [4]): 90% | Activity (MCF7 [5]): 20% | Activity (MCF7 [6]): 10 - 30% | Ratio (BT-549 [7]): 0.9 | Ratio (MDA-MB-231 [8]): 2.5 | Activity (MCF-10A [9]): Non-Toxic | Ratio (BT-549 [10]): 0.4 | Ratio (MCF-10A [11]): 1 | Ratio (MCF-10A [12]): 1 | Ratio (MCF7 [13]): 1 | Ratio (MCF7 [14]): 0.9 | inhibition (INH) (MCF7 [15]): 80% | Ratio (MCF7 [16]): 0.8 | Ratio (MDA-MB-231 [17]): 0.9 | Ratio (BT-549 [18]): 2.6 | Activity (MCF7 [19]): 10 - 30% | Ratio (MCF7 [20]): 0.5 | Activity (MCF7 [21]): 50% | Ratio (BT-549 [22]): 2.1 | EC50 (MDA-MB-231 [23]): < 10 µM | Ratio (MDA-MB-231 [24]): 0.9 | Ratio (BT-549 [25]): 2.3 | Ratio (MDA-MB-231 [26]): 0.5 | Ratio (MCF7 [27]): 0.7 | Ratio (MDA-MB-231 [28]): 1.9 | Activity (MDA-MB-231 [29]): 60% | Ratio (MDA-MB-231 [30]): 1.3 | EC50 (BT-549 [31]): < 10 µM | Ratio (MCF-10A [32]): 1.1 | Ratio (MCF7 [33]): 1 | Activity (MCF7 [34]): 40% | Activity (BT-549 [35]): 60% | Ratio (MCF7 [36]): 0.9 | Ratio (MCF7 [37]): 0.9 | Ratio (BT-549 [38]): 2.4 | Activity (MDA-MB-231 [39]): 50% | Activity (MDA-MB-231 [40]): Active | Ratio (MDA-MB-231 [41]): 1.5 | Ratio (BT-549 [42]): 0.4
